What was measured:
[1] = tested on: Trypanosoma brucei; experiment: Antitrypanosomal activity against wild type Trypanosoma brucei bloodstream form assessed as growth inhibition after 3 days by Alamar blue assay; assay type: functional, organism-based; conditions: 72 h
Method in brief: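 Bloodstream-form T. brucei seeded at 1 × 10³ per mL in growth medium with a range of test compound concentrations; 3 days at 37 °C, then alamarBlue added and incubation continued 16 h before reading.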

[2] = tested on: Trypanosoma brucei; experiment: Activity of His-tagged Trypanosoma brucei nitroreductase assessed as oxidation of NADH
Method in brief: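 Purified His-tagged T. brucei nitroreductase (TbNTR) incubated with test compound; NADH consumption followed as change in absorbance at 340 nm.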

[3] = tested on: Trypanosoma brucei; experiment: Antitrypanosomal activity against Trypanosoma brucei bloodstream form overexpressing nitroreductase assessed as growth inhibition after 3 days by Alamar blue assay; assay type: functional, organism-based; conditions: 72 h
Method in brief: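 Bloodstream-form T. brucei induced to express elevated nitroreductase, with non-induced parasites as controls. Parasites seeded at 1 × 10³ mL⁻¹ in growth medium with a range of test-compound concentrations and incubated 3 days at 37 °C. alamarBlue was then added for a further 16 h as the viability read-out.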

| Compound | IC50 [1] [µM] | Activity [2] [nmol/min/mg] | IC50 [3] [µM] |
| --- | --- | --- | --- |
| O=C(NCCCC(NC(=O)OCc1ccc([N+](=O)[O-])cc1F)(C(=O)O)C(F)F)OCc1ccc([N+](=O)[O-])cc1F (configuration not stated) | > 100 | 312 | – |
| NCCCC(NC(=O)OCc1ccc([N+](=O)[O-])cc1F)(C(=O)O)C(F)F (configuration not stated) | > 100 | 227 | – |
| CC1CS(=O)(=O)CCN1/N=C/c1ccc([N+](=O)[O-])o1 (configuration not stated) [NIFURTIMOX] | 1.83 | 423 | 0.26 |
| NCCCC(N)(C(=O)OCc1ccc([N+](=O)[O-])cc1F)C(F)F (configuration not stated) | > 100 | 203 | – |
| NCCCC(NC(=O)OCc1ccc([N+](=O)[O-])cc1)(C(=O)O)C(F)F (configuration not stated) | > 100 | 42 | – |
| NCCCC(N)(C(=O)OCc1ccc([N+](=O)[O-])cc1)C(F)F (configuration not stated) | > 100 | 60 | – |
| NC(CCCNC(=O)OCc1ccc([N+](=O)[O-])cc1F)(C(=O)O)C(F)F (configuration not stated) | 39.5 | 260 | 39.9 |
| O=C(NCCCC(NC(=O)OCc1ccc([N+](=O)[O-])cc1)(C(=O)O)C(F)F)OCc1ccc([N+](=O)[O-])cc1 (configuration not stated) | > 100 | 140 | – |
| NCCCC(N)(C(=O)O)C(F)F (configuration not stated) [EFLORNITHINE] | 8.3 | 21 | – |
| NC(CCCNC(=O)OCc1ccc([N+](=O)[O-])cc1)(C(=O)O)C(F)F (configuration not stated) | > 100 | 33 | – |
